According to ChEMBL document CHEMBL4350958, “Rational Design of Short Peptide Variants by Using Kunitzin-RE, an Amphibian-Derived Bioactivity Peptide, for Acquired Potent Broad-Spectrum Antimicrobial and Improved Therapeutic Potential of Commensalism Coinfection of Pathogens” (J Med Chem, 2019):

What was measured:
Candida albicans [1] = experiment: Antifungal activity against Candida albicans cgmcc2.2086 measured after 48 hrs in presence of ZnCl by broth microdilution method; assay type: functional; details: cgmcc2.2086, 48 h
Escherichia coli [2] = experiment: Antibacterial activity against Escherichia coli K88 measured after 24 hrs; assay type: functional; details: K88, 24 h
In short: (§1)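 Broth microdilution adapted from NCCLS. Mid-log bacteria were diluted in MHB to a final (0.5–1) × 10^5 CFU mL−1. Peptides were serially diluted in 0.2% BSA and mixed with an equal volume of cells. After 24 h at 37 °C, MIC was read at A492 as the lowest concentration inhibiting 95% of growth. At least three independent experiments, each with three technical replicates.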

Salmonella typhimurium [3] = experiment: Bactericidal activity against Salmonella typhimurium ATCC 14028 incubated for 24 hrs followed by replating on agar plate and measured after overnight incubation; assay type: functional, Salmonella enterica subsp. enterica serovar Typhimurium; details: Salmonella enterica, ATCC 14028, 24 h; read-out: MBC>99.9
In short: (§2)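 Mid-log bacteria diluted in MHB to (0.5–1) × 10^5 CFU/mL and mixed 1:1 with peptide serially diluted in 0.2% BSA. After 24 h at 37 °C, 50 μL of each mixture was plated on agar and incubated overnight. MBC taken as the lowest concentration killing >99.9% of cells. At least three independent experiments, each with three technical replicates.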

Salmonella typhimurium [4] = experiment: Bactericidal activity against Salmonella typhimurium C7731 incubated for 24 hrs followed by replating on agar plate and measured after overnight incubation; assay type: functional, Salmonella enterica subsp. enterica serovar Typhimurium; details: Salmonella enterica, C7731, 24 h; read-out: MBC>99.9; in short: as §2
Staphylococcus aureus [5] = experiment: Antibacterial activity against Staphylococcus aureus ATCC 29213 measured after 18 to 24 hrs in presence of MgCl2; assay type: functional
[6] = Conformational stability in 50% trifluoro-ethyl alcohol assessed as alpha-helical structural propensity by measuring absorption spectra at minimum dichroic band at 35 uM by CD spectra analysis; assay type: physicochemical
In short: (§3)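 CD spectra from 190 to 250 nm of peptide at 35 μM in 10 mM PBS, 30 mM SDS micelles or 50% TFE, recorded in a 1.0-mm quartz cell. Ellipticity was converted to mean residue ellipticity. Three independent scans, each averaged over more than 3 runs.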

Escherichia coli [7] = experiment: Bactericidal activity against Escherichia coli UB1005 incubated for 24 hrs followed by replating on agar plate and measured after overnight incubation; assay type: functional; details: UB1005, 24 h, read-out: MBC>99.9; in short: as §2
Salmonella typhimurium [8] = experiment: Antibacterial activity against Salmonella typhimurium C7731 measured after 24 hrs; assay type: functional, Salmonella enterica subsp. enterica serovar Typhimurium; details: Salmonella enterica, C7731, 24 h; in short: as §1
[9] = Therapeutic index, ratio of MHC10 for hemolytic activity in human RBC to MIC95 against Staphylococcus epidermidis ATCC 12228; assay type: toxicity; details: human red blood cells (erythrocytes), read-out: TI
In short: (§4)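 Therapeutic index = MHC divided by MIC. MHC is the lowest concentration giving >10% lysis of human RBC (1 h, 37 °C, 1-128 µM, A576). MIC is 95% growth inhibition by broth microdilution: bacteria in MHB 24 h at 37 °C; Candida in MOPS-buffered RPMI 1640 at (0.5–1) × 10^3 CFU mL−1, 48 h at 28 °C.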

[10] = Therapeutic index, ratio of MHC10 for hemolytic activity in human RBC to MIC95 against Escherichia coli ATCC 25922; assay type: toxicity; details: human red blood cells (erythrocytes), pooled result: one value given for 9 cell lines, strains, targets or settings, read-out: TI; in short: as §4
[11] = Conformational stability in pH 7.4 sodium phosphate buffer assessed as absorption spectra at minimum dichroic band at 35 uM by CD spectra analysis; assay type: physicochemical; details: pH 7.4, 35 µM; in short: as §3
[12] = Cytotoxicity against mouse RAW264.7 cells assessed as cell viability at 2 to 64 uM measured after 18 to 24 hrs by MTT assay relative to control; assay type: cell-based; details: RAW264.7 cells, read-out: Activity
In short: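 MTT assay: RAW264.7 cells seeded at 1.0–2.0×10^4 per well and exposed to peptide (2–64 µM) for 18–24 h at 37 °C in 5% CO2. MTT (0.5 mg/mL) added for 4 h, formazan dissolved in DMSO, read at 570 nm. At least three independent experiments with triplicate wells.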

Escherichia coli [13] = experiment: Bactericidal activity against Escherichia coli 078 incubated for 24 hrs followed by replating on agar plate and measured after overnight incubation; assay type: functional; details: Escherichia coli, 078, 24 h; read-out: MBC>99.9
In short: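 After the 24 h, 37 °C MHB microdilution (0.5–1 × 10^5 CFU mL−1 inoculum, peptides diluted in 0.2% BSA), 50 μL from each well was plated on agar and incubated overnight. MBC was taken as the lowest concentration killing >99.9% of cells. Three or more independent experiments, each with triplicate technical replicates.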

Candida albicans [14] = experiment: Antifungal activity against Candida albicans cgmcc2.2086 measured after 48 hrs in presence of CaCl by broth microdilution method; assay type: functional; details: cgmcc2.2086, 48 h
[15] = Therapeutic index, ratio of MHC10 for hemolytic activity in human RBC to MIC95 against Candida albicans cgmcc2.2086; assay type: toxicity; details: human red blood cells (erythrocytes), read-out: TI; in short: as §4
Candida tropicalis = experiment: Fungicidal activity against Candida tropicalis cgmcc2.1975 incubated for 48 hrs followed by replating on YM agar plate and measured after 48 hrs; assay type: functional
In short: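 Yeast diluted in MOPS-buffered RPMI 1640 to (0.5–1) × 10^3 CFU/mL (CLSI M27-A2, modified) and mixed 1:1 with peptide serially diluted in 0.2% BSA. After 48 h at 28 °C, 50 μL per well was plated on YM agar and incubated 48 h at 28 °C. MFC taken as the lowest concentration killing ≥99.9% of cells. Three or more independent experiments, triplicate wells.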

Escherichia coli [16] = experiment: Bactericidal activity against Escherichia coli K88 incubated for 24 hrs followed by replating on agar plate and measured after overnight incubation; assay type: functional; details: K88, 24 h, read-out: MBC>99.9; in short: as §2
Escherichia coli [17] = experiment: Antibacterial activity against Escherichia coli ATCC 25922 measured after 18 to 24 hrs in presence of KCl; assay type: functional
[18] = Antibacterial activity against Salmonella pullorum ATCC 7913 measured after 24 hrs; assay type: functional, Salmonella enterica subsp. enterica serovar Pullorum; details: Salmonella enterica, ATCC 7913, 24 h; in short: as §1
Staphylococcus aureus [19] = experiment: Antibacterial activity against methicillin-resistant Staphylococcus aureus ATCC 43300 measured after 24 hrs; assay type: functional; details: ATCC 43300, 24 h
In short: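 Broth microdilution modified from NCCLS. Mid-log bacteria at (0.5–1) × 10^5 CFU mL−1 in MHB, mixed with peptides serially diluted in 0.2% BSA. Incubated 24 h at 37 °C, read at A492. MIC taken as lowest concentration giving 95% growth inhibition. At least three independent experiments, each with three technical replicates.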

Candida parapsilosis = experiment: Antifungal activity against Candida parapsilosis cgmcc2.3989 measured after 48 hrs by broth microdilution method; assay type: functional; details: Lodderomyces parapsilosis, cgmcc2.3989, 48 h
In short: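 Modified CLSI M27-A2 microdilution. Yeast colonies were diluted in MOPS-buffered RPMI 1640 to a final (0.5–1) × 10^3 CFU mL−1 and mixed with an equal volume of peptide serially diluted in 0.2% BSA. After 48 h at 28 °C, MIC was read at A492 as the lowest concentration inhibiting 95% of growth. At least three independent experiments, each with three technical replicates.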

Escherichia coli [20] = experiment: Antibacterial activity against Escherichia coli ATCC 25922 measured after 18 to 24 hrs in presence of NH4Cl; assay type: functional

Substance | MIC95 (Candida albicans [1]) | MIC95 (Escherichia coli [2]) | MBC (Salmonella typhimurium [3]) | MBC (Salmonella typhimurium [4]) | MIC95 (Staphylococcus aureus [5]) | Activity [6] | MBC (Escherichia coli [7]) | MIC95 (Salmonella typhimurium [8]) | selectivity ratio [9] | selectivity ratio [10] | Wavelength of minimum CD band [11] | viability at up to 64 µM [12] | MBC (Escherichia coli [13]) | MIC95 (Candida albicans [14]) | selectivity ratio [15] | MFC<=99.9 (Candida tropicalis) | MBC (Escherichia coli [16]) | MIC95 (Escherichia coli [17]) | MIC95 [18] | MIC95 (Staphylococcus aureus [19]) | other results
H-AARIILRIRFR-NH2 | 8 µM | 2 µM | 4 µM | 8 µM | 2 µM | 208 to 222 nm | 8 µM | 4 µM | 64 | 37.3 | 200 nm | 90 to 100% | 4 µM | 64 µM | 25.4 | 4 µM | 4 µM | 2 µM | 2 µM | 2 µM | MIC95 (Candida parapsilosis): 4 µM; MIC95 (Escherichia coli [20]): 4 µM
H-AARIILRGRFR-NH2 | > 128 µM | 2 µM | 8 µM | 16 µM | 16 µM | 208 to 222 nm | 8 µM | 8 µM | 26.9 | 54.3 | 200 nm | 90 to 100% | 8 µM | > 128 µM | 5.04 | 32 µM | 4 µM | 8 µM | 4 µM | 8 µM | MIC95 (Candida parapsilosis): 64 µM; MIC95 (Escherichia coli [20]): 8 µM
H-AARIILRTRFR-NH2 | > 128 µM | 4 µM | 32 µM | 32 µM | 32 µM | 208 to 222 nm | 8 µM | 16 µM | 16 | 27.4 | 200 nm | 90 to 100% | 8 µM | > 128 µM | 4 | 64 µM | 8 µM | 32 µM | 8 µM | 16 µM | MIC95 (Candida parapsilosis): 64 µM; MIC95 (Escherichia coli [20]): 8 µM
H-AARIILRFRFR-NH2 | 8 µM | 4 µM | 8 µM | 8 µM | 2 µM | 208 to 222 nm | 8 µM | 4 µM | 128 | 43.5 | 200 nm | 90 to 100% | 8 µM | 64 µM | 50.8 | 4 µM | 8 µM | 16 µM | 4 µM | 2 µM | MIC95 (Candida parapsilosis): 4 µM; MIC95 (Escherichia coli [20]): 4 µM
H-AARRILRWIFR-NH2 | 8 µM | 4 µM | 8 µM | 8 µM | 8 µM | 208 to 222 nm | 4 µM | 4 µM | 45.2 | 59.3 | 200 nm | 90 to 100% | 4 µM | 128 µM | 40.3 | 4 µM | 8 µM | 8 µM | 4 µM | 8 µM | MIC95 (Candida parapsilosis): 8 µM; MIC95 (Escherichia coli [20]): 4 µM
